Series [1] relates to A549. The series can be described thus: Antitumor activity against paclitaxel-resistant human A549 cells xenografted in athymic nu/nu BALB/c mouse assessed as inhibition of Ki-67 expression at 5 to 10 mg/kg, ip administered 35 days post-implantation 3 times a week by immunohistochemistry. The series is classed as functional, organism-based. A digest of the protocol: (§1)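 Female athymic BALB/c nu/nu mice, six weeks old; 2 × 10^6 A549 or A549-Pa cells in 0.1 mL RPMI injected s.c. into right flank on day 0. Dosing began at 95–100 mm3 tumour volume: drug in 1% cremophore in PBS given i.p. three times weekly; controls got vehicle; five mice/group. Tumour volume tracked every 3–5 days; tumours excised and weighed at end; sections immunostained for Ki-67.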
On the technique in general: In xenograft studies the graft and the host belong to different species.

The subject of series [2] is A549. Put plainly: Inhibition of AKT/mTOR signaling in human A549 cells assessed as inhibition of eIF4E phosphorylation at 50 to 400 nM after 24 hrs by Western blot analysis. The series is classed as cell-based. A digest of the protocol:
(§2)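 A549 cells plated at 3 × 10^5 per 60 mm dish, grown 24 h, then exposed to a concentration series for 24 h. Lysed in boiling SDS sample buffer with NaF and orthovanadate; protein by BCA; 25–50 µg run on 8–15% SDS-PAGE, transferred to PVDF, blocked in 5% milk/PBST, primary antibodies overnight at 4 °C, secondary 1–2 h, ECL detection.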

Series [3] addresses TCF4/beta-catenin (Homo sapiens) (UniProt P35222+Q9NQB0). The series can be described thus: Inhibition of transcription activity of […]/TCF4 (unknown origin) expressed in HEK293 cells after 24 hrs by luciferase reporter gene assay. The series is classed as cell-based. A digest of the protocol:
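HEK293 cells were co-transfected for 24 h with 100 ng TOPflash β-catenin/Tcf reporter and 5 ng pRL-SV40. Graded compound concentrations were then added for 24 h. Firefly activity was read with a dual-luciferase system and normalized to Renilla. Significance was tested against DMSO control.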
Background: Reporter assays use an easily measured gene product as a stand-in for the process of interest.

In series [4] the test system is A549. Put plainly: Antitumor activity against paclitaxel-resistant human A549 cells xenografted in ip dosed athymic nu/nu BALB/c mouse assessed as inhibition of P-gp expression administered 35 days post-implantation 3 times a week by immunohistochemistry. The class given is functional, organism-based. A digest of the protocol: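 A549-Pa (paclitaxel-resistant) xenografts in female athymic BALB/c nu/nu mice, grown s.c. in right flank and treated i.p. three times weekly in 1% cremophore/PBS once tumours reached 95–100 mm3. Excised tumour sections incubated overnight at 4 °C with P-glycoprotein antibody, detected by HRP-polymer system, hematoxylin counterstain, viewed by microscopy.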

The subject of series [5] is A549. Put plainly: Inhibition of AKT phosphorylation at T308 residue in human A549 cells at 50 to 400 nM after 24 hrs by Western blot analysis. The series is classed as cell-based. A digest of the protocol: as §2
In series [6] the target is T1, ATP-dependent translocase ABCB1 (Homo sapiens, UniProt P08183). The series can be described thus: Inhibition of P-gp activity in human paclitaxel-resistant A549 cells assessed as rhodamine 123 accumulation at 200 nM after 72 hrs by FACS analysis (reference value: 14.4 %). The class given is cell-based. Also noted: scale not given: the % may be the effect or the level left. Conditions: a549, 72 h, 0.2 µM.

Series [7] has as its target T1, ATP-dependent translocase ABCB1. The series can be described thus: Inhibition of P-gp activity in human paclitaxel-resistant A549 cells potentiation of 2.5 uM gefitinib-induced cytotoxicity at 0.05 uM by SRB assay. The series is classed as cell-based. The following applies: a549, 0.05 µM. A digest of the protocol: (§3)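 A549-Pa cells plated at 5 × 10^4 cells/well and co-treated for 48 h with the compound (0–200 nM) plus paclitaxel or gefitinib; growth inhibition by SRB assay. Combination index computed at the 50% inhibition level as CI = D1/(Dx)1 + D2/(Dx)2, comparing combined versus single-agent concentrations.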
On the technique in general: In SRB staining, fixed cells bind dye roughly in proportion to their protein.

In series [8] the test system is A549. Put plainly: Cell cycle arrest in human A549 cells assessed as accumulation at S phase at 200 nM after 24 hrs by flow cytometry (reference value: 13.38 %). The series is classed as functional.
Series [9] concerns A549. Put plainly: Cytotoxicity against human paclitaxel-resistant A549 cells after 72 hrs by SRB assay. The following applies: A549, 72 h. The series is classed as functional, cell-based. A digest of the protocol: (§4)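 SRB growth assay: 5 × 10^3 cells/well exposed to a concentration series for 72 h; fixed in 10% TCA 30 min at 4 °C, stained with 0.4% SRB in 1% acetic acid 30 min, dye dissolved in 10 mM Tris pH 10.0, absorbance at 515 nm. Viability relative to vehicle control; IC50 by non-linear regression; at least three experiments. A549-Pa is a paclitaxel-resistant A549 subline.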

The target of series [10] is T1, ATP-dependent translocase ABCB1. The series can be described thus: Inhibition of P-gp activity in human paclitaxel-resistant A549 cells potentiation of 10 uM paclitaxel-induced cytotoxicity at 0.2 uM by SRB assay. The class given is cell-based. Conditions: a549, 0.2 µM. A digest of the protocol: as §3
Series [11] relates to A549. The series can be described thus: human A549 cells assessed as morphological changes at 50 to 400 nM after 24 hrs by inverted phase-contrast microscopy.
For series [12], the system named is A549. The series can be described thus: Cell cycle arrest in human A549 cells assessed as accumulation at sub-G1 phase at 400 nM after 24 hrs by flow cytometry (reference value: 1.40 %). The series is classed as functional.
A further series concerns SNU-638. The series can be described thus: Cytotoxicity against human SNU638 cells after 72 hrs by SRB assay. The class given is functional, cell-based. Conditions: SNU-638, 72 h. A digest of the protocol:
as §4

Series [13] deals with A549. Put plainly: Cell cycle arrest in human A549 cells assessed as accumulation at G0/G1 phase at 200 nM after 24 hrs by flow cytometry (reference value: 62.38 %). The series is classed as functional.
Series [14] concerns the target T1, ATP-dependent translocase ABCB1. Put plainly: Inhibition of P-gp activity in paclitaxel-resistant human A549 cells potentiation of 2.5 uM paclitaxel-induced cytotoxicity at 0.05 uM by SRB assay. The series is classed as cell-based. The following applies: a549, 0.05 µM. A digest of the protocol:
as §3

The test system of series [15] is A549. The series can be described thus: Cell cycle arrest in human A549 cells assessed as accumulation at G2/M phase at 50 nM after 24 hrs by flow cytometry (reference value: 22.84 %). The class given is functional.
The subject of series [16] is A549. The series can be described thus: Cell cycle arrest in human A549 cells assessed as accumulation at sub-G1 phase at 100 nM after 24 hrs by flow cytometry (reference value: 1.40 %). The class given is functional.
The subject of series [17] is A549. The series can be described thus: Cell cycle arrest in human A549 cells assessed as accumulation at S phase at 400 nM after 24 hrs by flow cytometry (reference value: 13.38 %). The class given is functional.
Series [18] deals with A549. Put plainly: Cell cycle arrest in human A549 cells assessed as accumulation at sub-G1 phase at 200 nM after 24 hrs by flow cytometry (reference value: 1.40 %). The series is classed as functional.
Series [19] has as its system A549. The series can be described thus: Inhibition of AKT/c-myc signaling in human A549 cells assessed as reduction in CDK4 protein expression at 50 to 400 nM after 24 hrs by Western blot analysis. The class given is cell-based. A digest of the protocol: as §2
For series [20], the system named is A549. The series can be described thus: Cell cycle arrest in human A549 cells assessed as accumulation at S phase at 100 nM after 24 hrs by flow cytometry (reference value: 13.38 %). The series is classed as functional.
Series [21] deals with A549. Put plainly: Inhibition of AKT/mTOR signaling in human A549 cells assessed as inhibition of 4E-BP1 phosphorylation at 50 to 400 nM after 24 hrs by Western blot analysis. The class given is cell-based. A digest of the protocol:
as §2

In series [22] the test system is A549. The series can be described thus: Cell cycle arrest in human A549 cells assessed as accumulation at G0/G1 phase at 50 nM after 24 hrs by flow cytometry (reference value: 62.38 %). The class given is functional.
For series [23], the system named is A549. The series can be described thus: Antitumor activity against human A549 cells xenografted in athymic nu/nu BALB/c mouse assessed as inhibition of tumor growth at 5 mg/kg, ip administered 35 days post-implantation 3 times a week relative to control. The series is classed as functional. The following applies: 840 h, route intraperitoneal, read-out: TGI. A digest of the protocol: as §1

pIC50: −log10 of the molar value. The source made the active and inactive calls. The rule behind the calls is not given here.

T1 sequence (P08183 whole entry): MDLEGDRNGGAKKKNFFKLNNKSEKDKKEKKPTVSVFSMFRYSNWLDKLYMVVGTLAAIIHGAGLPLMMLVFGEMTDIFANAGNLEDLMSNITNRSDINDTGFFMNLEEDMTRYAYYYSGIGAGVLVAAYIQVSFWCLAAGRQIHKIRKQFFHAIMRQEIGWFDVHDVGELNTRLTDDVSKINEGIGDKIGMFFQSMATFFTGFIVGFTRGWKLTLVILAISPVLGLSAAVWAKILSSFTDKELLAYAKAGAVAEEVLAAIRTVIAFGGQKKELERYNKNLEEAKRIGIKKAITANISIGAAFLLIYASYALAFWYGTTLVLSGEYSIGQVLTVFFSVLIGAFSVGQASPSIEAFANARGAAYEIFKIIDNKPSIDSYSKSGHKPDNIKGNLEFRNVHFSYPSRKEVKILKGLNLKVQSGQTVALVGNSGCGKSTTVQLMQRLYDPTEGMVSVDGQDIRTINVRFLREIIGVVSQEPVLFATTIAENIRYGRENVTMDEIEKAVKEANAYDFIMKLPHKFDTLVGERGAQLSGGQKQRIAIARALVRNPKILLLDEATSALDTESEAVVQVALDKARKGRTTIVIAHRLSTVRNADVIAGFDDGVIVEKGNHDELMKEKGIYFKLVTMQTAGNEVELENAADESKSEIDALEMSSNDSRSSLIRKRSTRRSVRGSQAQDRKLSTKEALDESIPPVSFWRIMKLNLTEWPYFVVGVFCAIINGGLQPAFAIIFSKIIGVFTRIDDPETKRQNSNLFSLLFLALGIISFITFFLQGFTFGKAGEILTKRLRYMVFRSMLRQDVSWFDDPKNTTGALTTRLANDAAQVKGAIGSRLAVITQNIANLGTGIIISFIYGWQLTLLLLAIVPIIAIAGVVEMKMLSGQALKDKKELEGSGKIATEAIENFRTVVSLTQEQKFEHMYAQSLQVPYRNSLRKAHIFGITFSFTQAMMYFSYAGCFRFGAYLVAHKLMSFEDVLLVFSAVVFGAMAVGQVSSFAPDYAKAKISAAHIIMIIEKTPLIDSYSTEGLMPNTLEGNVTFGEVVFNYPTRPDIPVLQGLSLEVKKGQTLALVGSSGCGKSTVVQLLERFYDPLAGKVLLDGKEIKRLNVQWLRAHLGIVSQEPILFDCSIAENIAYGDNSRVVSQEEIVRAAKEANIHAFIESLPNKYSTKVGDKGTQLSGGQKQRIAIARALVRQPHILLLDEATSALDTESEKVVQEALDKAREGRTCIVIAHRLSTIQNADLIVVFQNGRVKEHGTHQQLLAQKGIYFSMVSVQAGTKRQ

What is called pIC50 is the negative decadic logarithm of the IC50, by convention in mol/L. In the case of `COc1ccc2c3c(c4cc(OC)c(OC)cc4c2c1)C[C@@]1(CO)CCCN1C3`, the inhibition result with A549 [1], in the series on A549 [2], in the series with A549 [5], in the series with A549 [19] and in the series on A549 [21] was “Active” in each case. In addition, the inhibition result (in series [3]; in the series on A549 [4]) was “Dose-dependent effect” each time. In addition, the Activity came out at 37.1% in series [6]; 10.94% in the series with A549 [8]; 1.21% in the series on A549 [12]; 69.43% in the series on A549 [13]; 20.71% with A549 [15]; 2.31% with A549 [16]. Also, the Activity amounted to 11.37% in the series on A549 [17], 1.29% with A549 [18], 10.78% with A549 [20] and 66.07% in the series with A549 [22]. Besides, the “fractional inhibitory concentration index (FICI)” value in [7] came to 0.653; in series [10], 0.413; in [14], 0.242. Also, the negative-log IC50 (pIC50) with A549 [9] is 6.70; in the series on SNU-638, 7.10. Besides, in the series with A549 [11], the outcome was Active. Besides, in the series on A549 [23], the inhibition in vivo at 5 mg/kg came to 54.9%.

(Values after ChEMBL document CHEMBL2346587, “Design, synthesis, and evaluation of a water-soluble antofine analogue with high antiproliferative and antitumor activity” (Bioorg Med Chem, 2013).)
